{"data": "Measured values from different studies", "target": "Aurora kinase B (AURKB, Homo sapiens, UniProt Q96GD4)", "note": "Protocols differ between the studies behind these lines."}
{"SMILES": "O=C1c2ccccc2-c2n[nH]c3cccc1c23", "assay": "enzyme activity, inhibitor", "setting": "0.5 µM", "endpoint": "activity vs control", "result": "14.9%"}
{"SMILES": "CO[C@@H](C)c1c(Nc2ccc([C@@H](N(C)C(=O)C3CCS(=O)(=O)CC3)C(F)(F)F)cc2)cnc2cc(Cl)nn12", "assay": "cell-free assay, competition with immobilised ligand", "setting": "1 µM", "endpoint": "remaining binding", "result": "74%"}
{"SMILES": "c1cc(CN2CCOCC2)cc(Nc2ncc(C3CC3)c(NCCc3c[nH]cn3)n2)c1", "assay": "enzyme activity, inhibitor, radiometric", "setting": "1 µM", "endpoint": "remaining activity", "result": "2%"}
{"SMILES": "CN(C)C1CCN(CC#Cc2nn(C3CCCC3)c3nc(NCc4ccccc4)ncc23)C1 (centres unmarked)", "assay": "enzyme activity, inhibitor, FRET", "setting": "1 µM", "endpoint": "inhibition", "result": "21%"}
{"SMILES": "Cc1ccc(C(=O)NCc2ccsc2)cc1C#Cc1cn(C(C)C)c2ncnc(N)c12", "assay": "enzyme activity, inhibitor", "setting": "1 µM", "endpoint": "activity vs control", "result": "40%"}
{"SMILES": "Cc1nc(N2CC[C@@H](O)C2)ncc1-c1cc(C(F)(F)F)cc2[nH]ncc12", "assay": "cell-free assay, competition with immobilised ligand", "setting": "1 µM", "endpoint": "remaining binding", "result": "100%"}
{"SMILES": "C=CC(=O)Nc1cc(Nc2nccc(Nc3cc(Cl)c(F)cc3C(C)(C)O)n2)c(OC)cc1N1CC[C@@H](N(C)C)C1", "assay": "enzyme activity, inhibitor", "setting": "1 µM", "endpoint": "inhibition", "result": "10%"}
{"SMILES": "CN(C)S(=O)(=O)c1ccc2c(c1)/C(=C/c1cc3c([nH]1)CCCC3)C(=O)N2", "assay": "cell-free assay", "setting": "0.5 µM", "endpoint": "remaining signal", "result": "11%"}
{"SMILES": "CN1CC(Oc2cnc(C#N)cc2-c2ccn3nc(NC(=O)C4CC4)cc3c2)C1", "assay": "enzyme activity, inhibitor", "setting": "1 µM", "endpoint": "inhibition", "result": "1%"}
{"SMILES": "CC(=O)C1=C(C)N(c2cccc(C(F)(F)F)c2)C(=O)N[C@@H]1c1ccc(C#N)nc1", "assay": "cell-free assay, competition with immobilised ligand", "setting": "1 µM", "endpoint": "remaining binding", "result": "100%"}
{"SMILES": "CNc1cccc2cc(C(=O)Nc3ccc(C(=O)O)cc3)c(=O)[nH]c12", "assay": "enzyme activity, inhibitor", "setting": "10 µM", "endpoint": "inhibition", "result": "-8.1%"}
{"SMILES": "Cc1c[nH]c2nccc(Oc3c(F)cc(Nc4cc(Cl)nc(N)n4)cc3F)c12", "assay": "cell-free assay, competition with immobilised ligand", "setting": "0.1 µM", "endpoint": "remaining binding", "result": "82%"}
{"SMILES": "CC/C(=N\\NC(=O)NCc1cccc(O)c1)c1ccc(O)c(C)c1O", "assay": "enzyme activity, inhibitor", "setting": "0.1 µM", "endpoint": "inhibition", "result": "2.9%"}
{"SMILES": "CN(C)CC#Cc1ccc(OCCCc2sc(N3CCc4cccc(C(=O)Nc5nc6ccccc6s5)c4C3)nc2C(=O)O)c(F)c1", "assay": "cell-free assay, competition with immobilised ligand", "setting": "1 µM", "endpoint": "remaining binding", "result": "79%"}
{"SMILES": "O=C(NCCCNc1nc(Nc2cccc(NC(=O)N3CCCC3)c2)ncc1C1CC1)C1CCC1", "assay": "enzyme activity, inhibitor, radiometric", "setting": "1 µM", "endpoint": "remaining activity", "result": "11%"}
{"SMILES": "O=C(CSc1nc2nccnc2c(=O)n1CCc1ccccc1)Nc1nccs1", "assay": "enzyme activity, inhibitor", "setting": "10 µM", "endpoint": "inhibition", "result": "6%"}
{"SMILES": "Brc1cnc(Nc2cccc(CN3CCOCC3)c2)nc1NCCc1c[nH]cn1", "assay": "enzyme activity, inhibitor, radiometric", "setting": "1 µM", "endpoint": "remaining activity", "result": "1%"}
{"SMILES": "N#CCCc1ccc2c(c1)-c1[nH]c3ccc([N+](=O)[O-])cc3c1CC(=O)N2", "assay": "cell-free assay", "setting": "0.5 µM", "endpoint": "remaining signal", "result": "80%"}
{"SMILES": "CC(=O)c1c(NS(C)(=O)=O)c2cc(-c3ccc(Cl)cc3)c(-c3ccc(Cl)cc3Cl)nc2n(C)c1=O", "assay": "cell-free assay, competition with immobilised ligand", "setting": "1 µM", "endpoint": "remaining binding", "result": "100%"}
{"SMILES": "NS(=O)(=O)c1ccc(CNc2ccnc(Nc3cccc(CN4CCOCC4)c3)n2)cc1", "assay": "enzyme activity, inhibitor, radiometric", "setting": "1 µM", "endpoint": "remaining activity", "result": "48%"}
